This data set is described as follows: Toxicity liver stage against HepG2, at 10uM. The format is cell-based. More on the design: test concentration 10 uM, cell line HepG2-A16-CD81EGFP. The note with it: human, HepG2-A16-CD81EGFP cells; read-out: INHIBITION
The method in brief:
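Uninfected HepG2-A16-CD81EGFP cells, 3 × 10^3 per well, 1536-well, plated on prespotted compound at 10 μM final, parasite-free screening media added to match infected plates; puromycin 10 μM positive, DMSO 0.5% negative; run in parallel with 48 h PbLuc assay at 37 °C, 5% CO2; viability by CellTiter-Glo luminescence, normalized to controls.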
Regarding `CC(NC(=O)Nc1ccc(OC2CCCC2)cc1)c1nc[nH]n1` (stereo not drawn), the cytotoxicity at 10 µM was -5.42%.

Regarding `O=C(C1=CC2(CCN(CCO)CC2)c2ccccc21)N1CCCC1`, the cytotoxicity at 10 µM is -1.16%.

In the case of `COCCN1CCc2cc(C(=O)O)c(-c3ccoc3)nc2CC1`, the cytotoxicity at 10 µM is -75.6%.

As to `CC(C)(C)c1ncc(C(=O)N2CCC(N3CCSCC3)CC2)c(O)n1`, the cytotoxicity at 10 µM was determined as 0.382%.

Regarding `Cc1nc(C)c(C(=O)N2CCCC2c2nnc3n2CCCCC3)s1` (stereo not drawn), the cytotoxicity at 10 µM was -2.62%.

On to `Cc1cnn(CC2CN(Cc3cccnc3)CCO2)c1` (stereo not drawn), for which the cytotoxicity at 10 µM is -3.27%.

On to `COCC1CN(S(=O)(=O)c2cccs2)Cc2ncnn2C1` (stereo not drawn), for which the cytotoxicity at 10 µM was -120%.

As to `Cc1ccc(Cl)c(C(C(=O)O)N(C)Cc2cnn(C)c2)c1` (stereo not drawn), the cytotoxicity at 10 µM is -11%.

Turning to `c1ccc(CCCN2CCCC2Cn2cncn2)cc1` (stereo not drawn), the cytotoxicity at 10 µM is -0.121%.

For the compound `CC(NC(=O)c1cccs1)C(=O)NS(=O)(=O)c1ccc(C#N)cc1` (stereo not drawn), the cytotoxicity at 10 µM was 5.11%.

On to `CC(C(=O)N1CCc2ccccc21)N1CCc2cncnc2C1` (stereo not drawn), for which the cytotoxicity at 10 µM turned out to be 0.693%.

As to `O=C(Cn1nc2c(cc1=O)CCCC2)NC(Cc1ccccc1)C(=O)O` (stereo not drawn), the cytotoxicity at 10 µM is 2.24%.

For `CN(C)S(=O)(=O)N1CCC2(COCc3cnc(NCC4CC4)nc32)C1` (stereo not drawn), the cytotoxicity at 10 µM was 7.66%.

For `Cc1nc(C)n(C2CCCN(C(=O)c3nc(C)n4ccccc34)C2)n1` (stereo not drawn), the cytotoxicity at 10 µM was -10.9%.

With `O=C(NCCNc1cnccn1)N1CCN(Cc2cccnc2)CC1`, the cytotoxicity at 10 µM was determined as 4.07%.

In the case of `Cc1nn(C)c2nc(N3CCC(C(O)c4nccn4C)CC3)sc12` (stereo not drawn), the cytotoxicity at 10 µM turned out to be 0.79%.

As to `COc1cccc(N2CCC(CNCc3cccc(C#N)c3)C2)c1` (stereo not drawn), the cytotoxicity at 10 µM is -15.3%.

Consider `CN(Cc1nnc(C2CC2)o1)C1CCN(CCc2cccs2)C1` (stereo not drawn), for which the cytotoxicity at 10 µM was -2.01%.

In the case of `Cc1nnsc1CNC(=O)Nc1cccc(N2CCN(C)C2=O)c1`, the cytotoxicity at 10 µM is -3.97%.

For the compound `Cc1cncc(C2CCN(Cc3cccn3C)CC2)n1`, the cytotoxicity at 10 µM was -6.94%.

On to `Cn1ccc2c(C(=O)N3CC[C@@]4(O)CCCC[C@H]4C3)cccc21`, for which the cytotoxicity at 10 µM is -42.9%.

As to `c1cnnc(N2CCCC(NCc3nc(-c4ccsc4)no3)C2)c1` (stereo not drawn), the cytotoxicity at 10 µM turned out to be 7.79%.

As to `Cc1ccc(OCCN(C)C2CCOC2=O)cc1` (stereo not drawn), the cytotoxicity at 10 µM was -146%.

For the compound `CCc1[nH]c2c(CNc3cncc(C(=O)N(C)C)n3)cc(C)cc2c1C`, the cytotoxicity at 10 µM is -10.2%.

For `O=C(NCC1CCCO1)c1cc(-c2ccc3c(c2)CCO3)n[nH]1` (stereo not drawn), the cytotoxicity at 10 µM is -8.13%.

On to `O=C1NCCCc2[nH]c(-c3nc(C4CC4)no3)nc21`, for which the cytotoxicity at 10 µM was -5.74%.

Take `Cn1cccc1-c1cc(C(=O)N2CCCCC2c2ccc(F)cc2)[nH]n1` (stereo not drawn): the cytotoxicity at 10 µM was -2.8%.

Regarding `OCc1n[nH]c(-c2ccc(F)cc2)n1`, the cytotoxicity at 10 µM is -4.64%.

As to `Cc1noc(C)c1NC(=O)CCn1cc(Br)ccc1=O`, the cytotoxicity at 10 µM was found to be 7.07%.

Turning to `NC(=O)CN1CCCN(C(=O)Cc2cccc(C(F)(F)F)c2)CC1`, the cytotoxicity at 10 µM was -3.05%.

Turning to `CCN1CC2(CNCCN(C(=O)Nc3ccccc3)C2)CC1=O` (stereo not drawn), the cytotoxicity at 10 µM was found to be 0.346%.

Regarding `O=C1CN(CCCNC(=O)Nc2ccccn2)CCN1`, the cytotoxicity at 10 µM is -10.1%.

Turning to `CN(C)C(=O)CNC(=O)c1ccc2ccc(N(C)CC3CC3)n2c1`, the cytotoxicity at 10 µM is 1.11%.

Take `c1cnc(N2C[C@H]3CCN(c4cccnc4)C[C@H]3C2)nc1`: the cytotoxicity at 10 µM is -14.7%.

As to `CNc1nc2c(c(C(=O)N3CCCC3)n1)CN(C(=O)C1CCCC1)CC2`, the cytotoxicity at 10 µM is -114%.

Take `COC(=O)CN1CCC(C(=O)c2cc(F)ccc2F)CC1`: the cytotoxicity at 10 µM was -6.52%.

Turning to `Cc1ccc(F)c(C(=O)Nc2cccc(CCN3CCCC3)c2)c1`, the cytotoxicity at 10 µM came to 0.0833%.

Regarding `Nc1nc2nc(C3CCN(C(=O)c4cscn4)C3)ccc2s1` (stereo not drawn), the cytotoxicity at 10 µM was -5.72%.

As to `CSCCCNC(=O)c1coc(Cn2cnc3ccccc32)n1`, the cytotoxicity at 10 µM is -6.33%.

Turning to `COCCn1cncc1CN1CCC(C(C)=O)(c2ccccc2)CC1`, the cytotoxicity at 10 µM amounted to 1.92%.

Regarding `Cc1n[nH]c(C2CN(C(=O)c3cc(C4CC4)on3)CCO2)n1` (stereo not drawn), the cytotoxicity at 10 µM was -9.63%.

Take `CN1CCN(C(=O)c2cc(-c3ccco3)cs2)CC1`: the cytotoxicity at 10 µM worked out at 1.63%.

Regarding `COc1ccccc1OCCNC(=O)NCc1nc(C)no1`, the cytotoxicity at 10 µM was 6.67%.

For the compound `Cn1ncc(C(=O)N2CCN(S(C)(=O)=O)CC2)c1Cl`, the cytotoxicity at 10 µM amounted to 7.58%.

Turning to `CCc1cnc(C)nc1NCC(O)CN1CCCCCC1` (stereo not drawn), the cytotoxicity at 10 µM turned out to be 3.26%.

For `CCCNC(=O)c1cn(C(C)(C)C)c2ncccc12`, the cytotoxicity at 10 µM is -0.317%.

Take `COc1nn(C)c2c1CCCN(C(=O)c1c[nH]cn1)C2`: the cytotoxicity at 10 µM is -100%.

As for `Cc1ccc(N2CC[C@H]3C[C@H](C(=O)NCc4ccco4)O[C@@H]3C2)cc1`, the cytotoxicity at 10 µM worked out at 8.8%.

As for `O=C(COC1CCCC1)N1CCCC1c1noc(C2CC2)n1` (stereo not drawn), the cytotoxicity at 10 µM was 11%.

For `CC(=O)NCCCSC1CCN(c2ccccc2Cl)C1=O` (stereo not drawn), the cytotoxicity at 10 µM is -9.04%.

In the case of `C[C@@H](NCc1cccc(Cl)c1)c1onc(-c2ccc(F)cc2)c1C(=O)O`, the cytotoxicity at 10 µM is 0.258%.

In the case of `Fc1ccc(CN2CCOC[C@H](Oc3cccnc3)C2)cc1`, the cytotoxicity at 10 µM was determined as 7.35%.

Regarding `COc1cc(-c2cc(NC3CCCC3)nc3[nH]ccc23)nc(N)n1`, the cytotoxicity at 10 µM came to 10.2%.

On to `COc1cccc(C2CC(=O)Nc3nc(N)sc32)c1OC` (stereo not drawn), for which the cytotoxicity at 10 µM was determined as 3.74%.

For the compound `Cc1ncccc1Oc1nccnc1C1CCN(C(C)C)CC1`, the cytotoxicity at 10 µM was -6.05%.

As to `Cc1cccn2c(CC(=O)N3CCC(CCn4cccn4)CC3)cnc12`, the cytotoxicity at 10 µM was -53.1%.

`Cc1nc(CN2CCCC(N(C)CC(=O)Nc3cccnc3)C2)no1` (stereo not drawn): the cytotoxicity at 10 µM was -7.88%.

As to `O=C(CCC1CCCC1)N1CCC(c2ncc3c(n2)CCNC3)CC1`, the cytotoxicity at 10 µM was -3.91%.

For the compound `Cc1nn(C)c(N2CCOCC2)c1CNC(C)c1ccco1` (stereo not drawn), the cytotoxicity at 10 µM was -17.6%.

`O=C(CCc1cccc(Cl)c1Cl)N1CCOCC1c1ncon1` (stereo not drawn): the cytotoxicity at 10 µM is -2.33%.

In the case of `CNc1cc(C)nc(N2C[C@@H](C(=O)O)[C@H](C3CC3)C2)n1`, the cytotoxicity at 10 µM is -0.147%.

For `Cc1cnn(CC(C)NCc2cc(C#N)ccc2F)c1` (stereo not drawn), the cytotoxicity at 10 µM is 0.224%.

Take `CC(=O)NC[C@H]1COCc2nc3cc(S(C)(=O)=O)ccc3n21`: the cytotoxicity at 10 µM was 0.722%.

On to `COc1ccc(NC(C)=O)c(N2CCN(C(C)=O)CC2)n1`, for which the cytotoxicity at 10 µM was -8.83%.

On to `Cc1cc(C)nc(CCNC(=O)C(c2ccc(F)cc2)N(C)C)n1` (stereo not drawn), for which the cytotoxicity at 10 µM was -40.1%.

Turning to `CCc1ccc2nc(NCCOCCO)cc(C)c2c1`, the cytotoxicity at 10 µM is -2.78%.

For the compound `CC(C)c1cc(N2CCN(c3ccc(O)cc3)CC2)n2nccc2n1`, the cytotoxicity at 10 µM is -5.76%.

In the case of `COC(=O)C1CCCN1CC(=O)NCc1ccc(OCC(N)=O)cc1` (stereo not drawn), the cytotoxicity at 10 µM was 7.45%.

Turning to `Cc1csc(CNC(=O)NC2CCCN(S(C)(=O)=O)C2)n1` (stereo not drawn), the cytotoxicity at 10 µM was -6.3%.

For the compound `CC1c2ncc(COc3cccnc3)n2CCN1C(=O)Cc1ccco1` (stereo not drawn), the cytotoxicity at 10 µM is -5.13%.

Turning to `Cc1nc(C2CCCN2C(=O)c2ccc(F)cc2)ncc1C(N)=O` (stereo not drawn), the cytotoxicity at 10 µM is -7.62%.

For the compound `CC(NC(=O)N1CCC(c2ccccc2)CC1)c1nncn1C` (stereo not drawn), the cytotoxicity at 10 µM was -10.3%.

As for `c1ccc(-c2ccc(CN3CCOC(Cn4cncn4)C3)cc2)cc1` (stereo not drawn), the cytotoxicity at 10 µM was determined as 9.96%.

As for `c1ccc(CN2CCC3(CC2)CCN(Cc2cccnc2)C3)nc1`, the cytotoxicity at 10 µM is -78.6%.

For the compound `CC(=O)N[C@@H]1CN(C(=O)CC2CCOCC2)C[C@H]1O`, the cytotoxicity at 10 µM is -3.3%.

Turning to `COCCN(Cc1c(C)nn(C)c1C)C(=O)C1COc2ccccc2C1` (stereo not drawn), the cytotoxicity at 10 µM was -3.87%.

For `CC(=O)NCCNC(=O)c1sc(-c2ccc(C)cc2C)nc1C`, the cytotoxicity at 10 µM was -7.62%.

On to `Cc1nc(O)cc(C2CCN(C(=O)c3[nH]nc4c3CC(C)CC4)CC2)n1` (stereo not drawn), for which the cytotoxicity at 10 µM was 3.06%.

For `O=C(O)C1(Oc2ccccc2F)CCN(C/C=C/c2ccco2)CC1`, the cytotoxicity at 10 µM is -6.49%.

On to `CC(=O)N1CCCC(c2ccnc(Nc3cnccn3)n2)C1` (stereo not drawn), for which the cytotoxicity at 10 µM was -12.5%.

Take `COc1ccc(CN2CC[C@H](O)[C@@H]2Cc2cnn(C)c2)cc1`: the cytotoxicity at 10 µM was -81.7%.

For the compound `CC(C)CCNC(=O)C1CCN(c2ccc3nnc(C(C)C)n3n2)CC1`, the cytotoxicity at 10 µM is 1.68%.

As to `COCc1nn(C)c2c1CN(Cc1cnn(C)c1)CC2`, the cytotoxicity at 10 µM worked out at 1.64%.

`Cc1nc(CNC(=O)CCN2CCN(c3ccccc3)CC2)oc1C`: the cytotoxicity at 10 µM is -4.04%.

In the case of `Cc1nc(C)n(C2CCCN(C(=O)c3ccc(NC4CC4)nc3)C2)n1` (stereo not drawn), the cytotoxicity at 10 µM is -3.36%.

With `CNC(=O)COC1COC2(CCN(c3ncccn3)CC2)C1` (stereo not drawn), the cytotoxicity at 10 µM is -3.4%.

As to `O=C(NC1CC1)C1CCc2nnc(C3CC3)n21` (stereo not drawn), the cytotoxicity at 10 µM worked out at 11.2%.

Turning to `CCOCCC(=O)N(Cc1ccncc1)C(C)CC` (stereo not drawn), the cytotoxicity at 10 µM was determined as 9.99%.

Regarding `CC(Cn1cccn1)NCc1csc(-c2ccsc2)n1` (stereo not drawn), the cytotoxicity at 10 µM was -3.96%.

For `N#Cc1ncn(CCS(=O)(=O)c2ccccc2)n1`, the cytotoxicity at 10 µM is 1.18%.

As to `CSc1ccc(OCCN2CCC(n3cncn3)CC2)cc1`, the cytotoxicity at 10 µM was -12.6%.

Take `CN(Cc1noc(C(C)(C)C)n1)CC1CCN(CCO)CC1`: the cytotoxicity at 10 µM was 7.17%.

In the case of `CCN(C(=O)c1c(Cl)cnn1CC)C(C)C(N)=O` (stereo not drawn), the cytotoxicity at 10 µM was -16.1%.

In the case of `CC(C)CC(NC(=O)c1ccco1)c1nnc2ccccn12` (stereo not drawn), the cytotoxicity at 10 µM is -6.21%.

With `O=C(C1CCOCC1)N1CCC(OCc2cccnc2)CC1`, the cytotoxicity at 10 µM is 2.12%.

On to `COc1ccc(-c2nnsc2C(=O)N2CCN(C(C)=O)CC2)cc1`, for which the cytotoxicity at 10 µM was -0.145%.

As to `O=C(Nc1cccnc1-n1cc(Cl)cn1)C1CCCC1`, the cytotoxicity at 10 µM is -43.3%.

Turning to `CO[C@@H]1CO[C@@]2(CCCN(C(=O)C3CC=CC3)C2)C1`, the cytotoxicity at 10 µM was -105%.

The values are drawn from ChEMBL document CHEMBL4513216, “Probing the Open Global Health Chemical Diversity Library for Multistage-Active Starting Points for Next-Generation Antimalarials” (ACS Infect Dis, 2020).
